Test results from ChEMBL document CHEMBL3580541, “Mebamamides A and B, Cyclic Lipopeptides Isolated from the Green Alga Derbesia marina” (J Nat Prod, 2015).
Activity calls are given as the source filed them. The calls are words filed in the database; no cut-off is given here.

Key:
[1] = system: HeLa; assay: Cytotoxicity against human HeLa cells after 72 hrs by Trypan blue dye exclusion assay; type: functional, cell-based; settings: in the assay text read “MTT assay” for “Trypan blue dye exclusion assay”
In short: (§1)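 MTT read-out of proliferation. HeLa cells were grown in supplemented DMEM with 10% heat-inactivated FBS, seeded at 2 × 10^4 cells/well and cultured overnight. HL60 cells were grown in supplemented RPMI with 10% FBS and seeded at 1 × 10^5 cells/well. Compounds were added at 0.1−100 μM and incubated 72 h at 37 °C, 5% CO2.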

[2] = system: HL-60; assay: Induction of cell adhesion in human HL60 cells at 100 uM measured upto 72 hrs by hemocytometry; type: functional, cell-based
In short: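 HL60 cells were seeded at 1 × 10^5 cells/well in 200 μL medium and given 100 μM compound; TPA at 16 nM served as comparator. Both fractions were counted by hemocytometer. Means ± SD of quadruplicate determinations.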

[3] = system: HL-60; assay: Cytotoxicity against human HL60 cells after 72 hrs by Trypan blue dye exclusion assay; type: functional, cell-based; settings: HL-60, 72 h, in the assay text read “MTT assay” for “Trypan blue dye exclusion assay”; in short: as §1
[4] = system: HL-60; assay: Induction of human HL60 cell differentiation into macrophages at 16 nM after 72 hrs by May-Giemsa staining based microscopy; type: functional
In short: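 HL60 cells were grown in RPMI with 10% heat-inactivated FBS, penicillin/streptomycin, amphotericin and L-glutamine at 37 °C in 5% CO2. They were seeded at 2 × 10^4 cells/well and treated for 72 h. Cells were washed once in PBS, stained with May–Giemsa, and examined by light microscopy for macrophage-like morphology.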

[5] = system: HL-60; assay: Induction of human HL60 cell phagocytotic activity at 16 nM after 48 hrs by trypan based fluorescent microscopy; type: functional
In short: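 HL60 cells were seeded at 2 × 10^4 cells/well. FITC-conjugated latex beads and agent were added together, with TPA at 16 nM as the reference, and cells were incubated for 48 h. Uptake was assessed by fluorescence microscopy using a commercial phagocytosis kit run per the manufacturer's protocol.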

[6] = system: HeLa; assay: Cytotoxicity against human HeLa cells at 100 uM after 72 hrs by Trypan blue dye exclusion assay; type: functional, cell-based; settings: in the assay text read “MTT assay” for “Trypan blue dye exclusion assay”; in short: as §1
[7] = system: HL-60; assay: Induction of human HL60 cell differentiation into macrophages at 100 uM after 72 hrs by May-Giemsa staining based microscopy; type: functional
In short: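 Differentiation was judged by morphology. HL60 cells were seeded at 2 × 10^4 cells/well in 200 μL medium, treated 72 h with 100 μM compound or 16 nM TPA, washed once in PBS, stained with May−Giemsa and examined by light microscopy.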

[8] = system: HL-60; assay: Induction of human HL60 cell phagocytotic activity at 100 uM after 48 hrs by trypan based fluorescent microscopy; type: functional
In short: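 Phagocytosis was run with a commercial kit. HL60 cells were seeded at 2 × 10^4 cells/well in 200 μL medium, given 20 μL FITC-conjugated latex bead suspension plus 100 μM compound or 16 nM TPA, incubated 48 h and examined by fluorescence microscopy.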

[9] = system: HL-60; assay: Cytotoxicity against human HL60 cells at 100 uM after 72 hrs by Trypan blue dye exclusion assay; type: functional, cell-based
In short: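 HL60 cells were seeded at 1 × 10^5 cells/well in 24-well plates and exposed to 100 μM compound for 72 h. They were then stained with 0.8 mg/mL trypan blue. Viability was determined by counting stained (dead) cells.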

`CC(=O)O[C@@H](CCCC[C@@H](O)CC(=O)N[C@H](CO)C(=O)N[C@@H](CC(C)C)C(=O)N1CCC[C@H]1C(=O)N[C@H](C)C(=O)N[C@@H]1C(=O)N[C@H](Cc2ccccc2)C(=O)N2CCC[C@H]2C(=O)N[C@H](CC(C)C)C(=O)N[C@@H](C(C)C)C(=O)O[C@@H]1C)C(C)C` was tested, and the IC50 [1] was 48 µM, the Activity [2] was “inactive” and the IC50 [3] was 19 µM.

For `CCCCCCCCCCCCCC(=O)O[C@@H]1[C@@H](C)[C@@]2(O)[C@@H](C=C(CO)C[C@]3(O)C(=O)C(C)=C[C@@H]23)[C@@H]2C(C)(C)[C@]12OC(C)=O`, the Activity [4] was “Active” and the Activity [5] was “Active”.

For `CC(C)C[C@H](NC(=O)[C@@H](CO)NC(=O)C[C@H](O)CCCC[C@H](O)C(C)C)C(=O)N1CCC[C@H]1C(=O)N[C@H](C)C(=O)N[C@@H]1C(=O)N[C@H](Cc2ccccc2)C(=O)N2CCC[C@H]2C(=O)N[C@H](CC(C)C)C(=O)N[C@@H](C(C)C)C(=O)O[C@@H]1C`, the “growth inhibition (GI)” value [6] was “inactive”, the Activity [7] was “Active” and the Activity [2] was “Active”. For the same molecule, the Activity [8] was “Active” and the “growth inhibition (GI)” value [9] was “inactive”.
